Many of the other results were omitted from the sample, so hits are more common in it than they were.
PolyA inhibitor = polyadenylation inhibitors in yeast reporter cells, primary screen, luminescence, S. cerevisiae. S. cerevisiae SKY197-pL101 polyadenylation reporter, beta-gal luminescence; efflux-impaired pdr1/pdr3 knockout yeast; score 100 = 6 SD above DMSO. activity score, % at 12 µM. 300,000 tested, 0.02% active. AID 1875, 2009;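 active = lowest replicate activity score at least 50, where 100 means six control SD above control mean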;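 also: yeast exposed to compound for 9 h at 30 °C; higher score means more reporter readthrough which indicates perturbed polyadenylation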
T cruzi repl = inhibitors of intracellular T. cruzi growth, primary screen, luminescence, NIH3T3 host cells; T. cruzi beta-gal in NIH3T3, 90 h; inhibition, % (concentration not given with the values); 300,000 tested, 1.4% active; AID 1885, 2009;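 active = mean inhibition across valid replicates above about 55%, limit read from the data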;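 also: signal also drops with host cell toxicity which is not excluded here; 0% = plate median of DMSO wells and 100% = zero luminescence signal; higher percent means less beta-gal luminescence so fewer parasites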
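System: mouse NIH/3T3 fibroblasts infected with β-gal-expressing T. cruzi Tulahuen C4 / Input: NIH/3T3 cells, 5,000 per well / Buffer or medium: Low-serum DMEM with 2% FBS / Probe or stimulus: 5000 reporter trypomastigotes per well / Schedule: ≥90 h infection period, 3 h prior cell attachment / Measured by: GalScreen luminescence, 60 min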
NALP1 yeast inh = NALP1 inflammasome inhibitors in reconstituted yeast, colorimetric, S. cerevisiae, triplicate retest; S. cerevisiae NALP1/ASC/caspase-1 growth, X-gal OD620, 72 h; inhibition, % at 10 µM; 280,000 tested, 0.61% active; AID 2071, 2009; in the data active = inhibition mostly above about 24%, no sharp cut-off; inactive = mostly below about 32%
NALP3 yeast inh = NALP3 inflammasome inhibitors in reconstituted yeast, primary screen, luminescence, uHTS; inhibition, % at 10 µM; Yeast reconstituted NLRP3/ASC/caspase-1, beta-gal luminescence, 24 h; 330,000 tested, 0.39% active; AID 2825, 2010;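 active = inhibition of 50% or more; inactive = inhibition below 50%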;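 also: plate controls were induced DMSO wells for no effect and uninduced yeast grown without galactose for full effect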
Calb FLC = C. albicans growth inhibition with fluconazole, primary screen, CaCi-2 strain, Alamar Blue fluorescence; C. albicans CaCi-2 (fluconazole-resistant clinical isolate) + fluconazole, 48 h; growth inhibition, % (no concentration beside the values); 300,000 tested, 0.57% active;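 active = growth inhibition above about 58% in most replicates, limit read from the data, passing the limit was not always enough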;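 also: all wells also contain fluconazole at 8 µg/ml as a sub-toxic cotreatment; 0% = median of DMSO wells and 100% = median of geldanamycin control wells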
L major viab = Leishmania major promastigote growth inhibition, primary screen; inhibition, % at 10 µM; AID 1063, 2008; Leishmania major promastigotes, resazurin fluorescence viability; 200,000 tested, 9% active; in the data active = inhibition above about 50%;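 also: promastigotes grown with compound for 44 hours at 28 °C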
* = called active by the depositor; . = no result shown.

SMILES	PolyA inhibitor	T cruzi repl	NALP1 yeast inh	NALP3 yeast inh	Calb FLC	L major viab
O=C(NCc1ccc(F)cc1)c1cc(C(=O)C2CC2)c[nH]1	24	-1	3	9	-1	.
O=C(NNc1ccc(Cl)cc1)c1c(F)cccc1Cl	-1	.	3	13	83*	.
COc1cccc(CC(=O)N[C@@H](CCSC)c2nc3ccccc3[nH]2)c1	7	-1	6	1	8	5
CN(Cc1ccccc1N1CCCC1)C(=O)c1cc2cc(Cl)ccc2o1	.	.	.	9	.	.
COc1ccc2cc(C(=O)N3CCN(c4ccc(F)cc4)CC3)[nH]c2c1	7	-6	12	25	-8	.
Oc1ccccc1C1=NN(c2ccccc2)C(c2ccc(F)cc2)C1 (stereo not given)	-13	30	9	17	5	.
Cc1sc2nc(CN(C(=O)NC3CCCCC3)C3CCCC3)[nH]c(=O)c2c1C	16	19	0	16	13	43
CCc1ccc(N=c2c([N+](=O)[O-])nn(-c3ccccc3)n2O)cc1	-10	56*	12	36	-8	88*
Cc1cccc(Nc2ncccc2C(=O)NCc2cccs2)c1C	-14	9	-1	6	-7	79*
Cc1cccc2sc(N(CCN(C)C)C(=O)C3CCN(S(=O)(=O)c4cccs4)CC3)nc12	-7	57*	.	29	-1	.
CCCC(=O)Nc1cccc(Oc2nc(C)cc(C)c2C#N)c1	8	9	-1	7	-10	52*
CC1(C)NC(=O)N(CCCCOc2ccc(Cl)cc2)C1=O	10	-8	-2	-14	-17	-4
CN1CCN(c2ccccc2NC(=O)COc2ccc(Br)cc2)CC1	4	19	22	29	-7	74*
COc1cccc(Nc2nc(N)c([N+](=O)[O-])c(N3CCOCC3)n2)c1	9	13	24	14	3	.
CC(C)c1ccc(N(CC(=O)Nc2ccc(S(=O)(=O)N3CCOCC3)cc2)S(C)(=O)=O)cc1	20	6	5	-2	17	90*
CCC(=O)N1CCc2cc(S(=O)(=O)NC(Cc3ccccc3)C(=O)NC3CCCCC3)ccc21 (stereo not given)	18	-2	18	.	9	7
O=C(Cc1cccc2ccccc12)N/N=C1\CCCc2ccccc21	6	12	18	12	10	64*
Cc1[nH]c2ccccc2c1/C=N/Nc1nc(N2CCCCC2)nc(N2CCCCC2)n1	-16	26	16	22	-10	77*
CCOc1ccc(S(=O)(=O)N2CCC(C(=O)OC(C)C(=O)N(C)C3CCCCC3)CC2)cc1 (stereo not given)	14	7	-1	10	1	.
COc1ccc(NC(=O)CN2CCN(c3ccccc3F)CC2)cc1	0	-3	-18	24	-5	-5
CCN(CC1CCCN(CCc2cccc(OC)c2)C1)C(=O)c1ccoc1C (stereo not given)	-12	51	2	20	-1	.
COc1ccc(CN(C(=O)c2cc(=O)c3cc(C)cc(C)c3o2)C2CCS(=O)(=O)C2)cc1 (stereo not given)	18	-26	12	16	7	.
Cc1ccc(C2=NNC(c3ccc(Cl)cc3)=Nc3ccccc32)o1	-12	1	30	7	-4	8
NC(=S)NNc1cccc(Cl)c1	-44	0	-2	20	85*	-5
CC(C)(C)n1nnnc1C(c1ccc(C(F)(F)F)cc1)N(Cc1ccccc1)Cc1ccco1 (stereo not given)	11	31	7	7	19	22
SMILES	PolyA inhibitor	T cruzi repl	NALP1 yeast inh	NALP3 yeast inh	Calb FLC	L major viab
CC(=O)N1c2ccccc2N(Cc2ccc(C)cc2C)C(=O)C1(C)C	-6	-30	4	17	9	94*
CC1CCN(CCCNC(=O)c2cc3c(=O)n(C)c4ccccc4c3n2C)CC1	14	18	22	4	0	63*
COc1cc(CNCCN(C)C)c(Br)cc1OCC(=O)NCc1ccccc1	-4	11	22	1	-2	99*
CCCNC(=O)c1ccc(N2CCC3(CC2)CC(c2cccc(Br)c2)=NO3)c(NC(=O)c2ccc(Cl)c([N+](=O)[O-])c2)c1	-20	11	.	2	2	.
CC(=O)Nc1ccc(NC(=O)COC(=O)c2c(C)nn(-c3ccccc3)c2C)cc1	4	6	17	16	51	67*
CCOc1ccc(NC(=O)CN(C)CC(=O)Nc2cc(Cl)ccc2C#N)cc1OCC	16	-5	11	21	2	86*

Assay outcomes deposited in PubChem by several laboratories.
